Results reported in ChEMBL document CHEMBL1148372 (J Med Chem, 2004).
Several values for one entry are separate records, joined by “and”; a condition that tells them apart may be missing. Identical values can stand only once.

How the values were obtained:
D(4) dopamine receptor [1] = target: T1, D(4) dopamine receptor (Homo sapiens, UniProt P21917); assay: In vitro inhibitory concentration tested on human D4.4 receptor in HEK293 cells using FLIPR assay; type: cell-based
T1 sequence (P21917 whole entry): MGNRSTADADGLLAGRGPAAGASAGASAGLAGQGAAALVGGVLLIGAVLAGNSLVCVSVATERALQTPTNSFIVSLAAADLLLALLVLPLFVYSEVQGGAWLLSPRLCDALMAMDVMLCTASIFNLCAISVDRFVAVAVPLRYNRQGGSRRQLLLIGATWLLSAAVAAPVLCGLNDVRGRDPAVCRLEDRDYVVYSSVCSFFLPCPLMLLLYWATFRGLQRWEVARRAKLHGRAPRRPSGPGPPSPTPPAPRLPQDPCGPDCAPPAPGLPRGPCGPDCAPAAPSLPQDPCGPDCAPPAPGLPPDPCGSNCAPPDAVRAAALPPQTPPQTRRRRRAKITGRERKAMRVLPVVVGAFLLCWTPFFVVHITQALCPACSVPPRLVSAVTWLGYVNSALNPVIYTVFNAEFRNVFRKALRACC

D(4) dopamine receptor [2] = target: T1, D(4) dopamine receptor; assay: In vitro binding affinity tested on HEK293 cells co-transfected with human D4.4 receptor using [3H]spiperone as a radioligand […]; type: cell-based
Outline: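 Competition binding to membranes from HEK-293 cells transfected with human D4.4, stored at −80 °C. Radioligand was 0.1 nM [3H]-spiperone, incubated 2 h in 50 mM Tris-HCl pH 7.4 with 5 mM KCl, 120 mM NaCl, 5 mM MgCl2 and 1 mM EDTA. Compounds were in buffer with 0.1% ascorbic acid. Samples were filtered through glass fibre and washed three times with cold Tris. Bound radioactivity was counted by scintillation to give Ki.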

[3] = target: D(2) dopamine receptor (Rattus norvegicus) (UniProt P61169); assay: In vitro efficacy tested on rat Dopamine receptor D2 were coexpressed with GRqo5 in HEK293 cells using FLIPR assay (Efficacy relative to 10 uM dopamine); type: functional, cell-based
Outline: (§1)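 HEK cells co-transfected with the target receptor plus Gαqo5. […] Compounds were tested up to 10 µM. Untransfected cells served as a control.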

[4] = target: D(2) dopamine receptor (Rattus norvegicus) (UniProt P61169); assay: In vitro efficacy tested on ferret Dopamine receptor D2 were co-expressed with GRqo5 in HEK293 cells using FLIPR assay (Efficacy relative to 10 uM dopamine); type: functional, cell-based; outline: as §1
D(4) dopamine receptor [5] = target: T2, D(4) dopamine receptor (Rattus norvegicus, UniProt P30729); assay: In vitro effective concentration tested on HEK293 cells co-transfected with rat Dopamine receptor D4 using FLIPR assay; Not an agonist up to 10 uM; type: functional, cell-based; outline: as §1
T2 sequence (P30729 whole entry): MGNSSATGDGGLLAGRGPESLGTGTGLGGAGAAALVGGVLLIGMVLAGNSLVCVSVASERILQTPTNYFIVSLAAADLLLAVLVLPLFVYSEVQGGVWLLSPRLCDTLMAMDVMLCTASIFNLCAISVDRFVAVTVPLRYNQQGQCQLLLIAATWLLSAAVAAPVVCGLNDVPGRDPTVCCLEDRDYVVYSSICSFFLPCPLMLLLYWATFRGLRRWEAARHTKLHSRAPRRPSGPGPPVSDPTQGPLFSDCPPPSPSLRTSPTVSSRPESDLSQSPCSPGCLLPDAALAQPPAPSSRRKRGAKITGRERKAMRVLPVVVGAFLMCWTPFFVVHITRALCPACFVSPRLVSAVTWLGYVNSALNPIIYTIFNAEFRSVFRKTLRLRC

D(2) dopamine receptor [6] = target: T3, D(2) dopamine receptor (Homo sapiens, UniProt P14416); assay: In vitro efficacy tested on human Dopamine receptor D2 were co-expressed with GRqo5 in HEK293 cells using FLIPR assay (Efficacy relative to 10 uM dopamine); type: functional, cell-based
D(4) dopamine receptor [7] = target: T1, D(4) dopamine receptor; assay: In vitro effective concentration tested on HEK293 cells co-transfected with human Dopamine receptor D4 using FLIPR assay; Not an agonist up to 10 uM; type: functional, cell-based
Outline: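 Human D4.4 receptor co-expressed with Gαqo5 in HEK293 cells, plated at 20 000 cells/well and grown 2 days. Loaded with 4 µM Fluo-4 and 0.04% Pluronic F-127 in DPBS with glucose and pyruvate for 1 h at 23 °C, then washed. Compound added and fluorescence read over 3 min on FLIPR. […] EC50 is the concentration giving half-maximal response.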

[8] = target: T4, D(4) dopamine receptor (Homo sapiens) (UniProt P21917); assay: In vitro efficacy tested on human Dopamine receptor D4.4 were co-expressed with GRqo5 in HEK293 cells using FLIPR assay (Efficacy relative to 10 uM dopamine); type: cell-based
T4 sequence (whole entry): T1 sequence (P21917 whole entry)
Outline: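 HEK293 cells coexpressing human D4.4 receptor and Gαqo5, plated at 20 000 cells/well and grown 2 days. Loaded 1 h at 23 °C with 4 µM Fluo-4 plus 0.04% Pluronic F-127 in DPBS, washed four times. Compound added, fluorescence read over 3 min.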

D(2) dopamine receptor [9] = target: T5, D(2) dopamine receptor (Rattus norvegicus, UniProt P61169); assay: In vitro effective concentration tested on HEK293 cells co-transfected with rat Dopamine receptor D2 using FLIPR assay; Not an agonist up to 10 uM; type: functional, cell-based
[10] = target: T6, 5-hydroxytryptamine receptor 1A (Homo sapiens, UniProt P08908); assay: In vitro binding affinity tested on human 5-hydroxytryptamine 1A receptor
T6 sequence (P08908 whole entry): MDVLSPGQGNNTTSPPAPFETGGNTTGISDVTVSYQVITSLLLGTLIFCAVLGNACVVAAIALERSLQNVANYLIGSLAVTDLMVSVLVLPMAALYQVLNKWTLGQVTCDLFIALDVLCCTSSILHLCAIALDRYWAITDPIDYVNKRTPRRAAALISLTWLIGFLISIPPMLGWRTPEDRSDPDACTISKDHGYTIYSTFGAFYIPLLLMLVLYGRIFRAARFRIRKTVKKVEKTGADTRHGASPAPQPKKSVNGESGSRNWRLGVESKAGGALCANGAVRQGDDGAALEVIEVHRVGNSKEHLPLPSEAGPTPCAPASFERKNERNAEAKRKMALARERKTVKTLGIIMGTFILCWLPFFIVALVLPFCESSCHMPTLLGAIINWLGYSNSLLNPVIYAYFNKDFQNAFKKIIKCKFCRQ

Rattus norvegicus [11] = assay: In vivo maximal effective dose tested in rats for erection 60 min after subcutaneous administration; type: functional
Outline: (§2)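 Conscious male Wistar rats, adapted 60 min to a dim red-lit room, tested between 9:00 a.m. and 3:00 p.m. Dosed subcutaneously, then caged singly and observed directly for 60 min. Percent incidence is the share of animals with one or more erections; 8–30 animals per group. Maximally effective dose is the dose giving peak incidence, with significance versus control.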

D(4) dopamine receptor [12] = target: T2, D(4) dopamine receptor; assay: In vitro effective concentration tested on HEK293 cells co-transfected with rat Dopamine receptor D4 using FLIPR assay; type: cell-based
D(2) dopamine receptor [13] = target: T3, D(2) dopamine receptor; assay: In vitro binding affinity tested on human Dopamine receptor D2 (short) using [3H]spiperone as a radioligand
D(2) dopamine receptor [14] = target: T3, D(2) dopamine receptor; assay: In vitro binding affinity tested on human Dopamine receptor D2 (long) using [3H]spiperon as a radioligand
D(2) dopamine receptor [15] = target: T3, D(2) dopamine receptor; assay: In vitro effective concentration tested on HEK293 cells co-transfected with human Dopamine receptor D2 using FLIPR assay; Not an agonist up to 10 uM; type: functional, cell-based
D(2) dopamine receptor [16] = target: T3, D(2) dopamine receptor; assay: In vitro binding affinity tested on human Dopamine receptor D2 using [3H]spiperon as a radioligand
Rattus norvegicus [17] = assay: In vivo maximal penile erection in rats 60 min after subcutaneous administration; type: functional; outline: as §2
[18] = target: T6, 5-hydroxytryptamine receptor 1A; assay: Binding affinity towards human 5-hydroxytryptamine 1A receptor
[19] = target: Kappa-type opioid receptor (Homo sapiens, UniProt P41145); assay: Binding affinity towards human Opioid receptor kappa 1
[20] = target: D(2) dopamine receptor (Rattus norvegicus) (UniProt P61169); assay: In vitro efficacy tested on rat Dopamine receptor D2 were co-expressed with GRqo5 in HEK293 cells using FLIPR assay (Efficacy relative to 10 uM dopamine); type: cell-based
[21] = target: T7, Adrenergic receptor alpha-2 (Homo sapiens, UniProt P08913+P18825+P18089); assay: Binding affinity towards human alpha-2 adrenergic receptor; type: protein assay
T7 sequence (P08913 whole entry): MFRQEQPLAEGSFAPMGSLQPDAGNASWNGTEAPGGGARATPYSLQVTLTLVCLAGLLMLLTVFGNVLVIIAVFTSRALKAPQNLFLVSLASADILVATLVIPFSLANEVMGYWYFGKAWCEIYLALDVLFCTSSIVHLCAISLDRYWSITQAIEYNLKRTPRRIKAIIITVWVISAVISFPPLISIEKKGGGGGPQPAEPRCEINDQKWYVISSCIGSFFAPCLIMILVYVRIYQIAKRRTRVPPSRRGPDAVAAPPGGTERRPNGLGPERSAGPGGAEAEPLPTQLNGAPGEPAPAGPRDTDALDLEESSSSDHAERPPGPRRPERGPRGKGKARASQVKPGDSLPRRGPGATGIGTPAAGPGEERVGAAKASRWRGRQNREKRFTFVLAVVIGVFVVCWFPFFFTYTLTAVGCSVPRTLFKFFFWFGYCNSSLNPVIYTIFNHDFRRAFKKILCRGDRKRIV
T7 sequence (P18825 whole entry): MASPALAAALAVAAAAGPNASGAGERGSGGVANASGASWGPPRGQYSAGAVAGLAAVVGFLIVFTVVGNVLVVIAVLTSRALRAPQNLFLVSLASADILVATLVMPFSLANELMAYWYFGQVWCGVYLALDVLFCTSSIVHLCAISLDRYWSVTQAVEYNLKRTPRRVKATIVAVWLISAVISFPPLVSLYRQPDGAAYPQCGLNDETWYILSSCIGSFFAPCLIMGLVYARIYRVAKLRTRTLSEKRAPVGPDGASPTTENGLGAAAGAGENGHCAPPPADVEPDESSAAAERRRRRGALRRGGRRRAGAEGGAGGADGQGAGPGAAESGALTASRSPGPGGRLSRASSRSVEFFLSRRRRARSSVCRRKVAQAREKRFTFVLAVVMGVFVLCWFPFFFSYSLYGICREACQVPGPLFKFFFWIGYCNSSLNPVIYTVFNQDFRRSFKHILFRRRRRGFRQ
T7 sequence (P18089 whole entry): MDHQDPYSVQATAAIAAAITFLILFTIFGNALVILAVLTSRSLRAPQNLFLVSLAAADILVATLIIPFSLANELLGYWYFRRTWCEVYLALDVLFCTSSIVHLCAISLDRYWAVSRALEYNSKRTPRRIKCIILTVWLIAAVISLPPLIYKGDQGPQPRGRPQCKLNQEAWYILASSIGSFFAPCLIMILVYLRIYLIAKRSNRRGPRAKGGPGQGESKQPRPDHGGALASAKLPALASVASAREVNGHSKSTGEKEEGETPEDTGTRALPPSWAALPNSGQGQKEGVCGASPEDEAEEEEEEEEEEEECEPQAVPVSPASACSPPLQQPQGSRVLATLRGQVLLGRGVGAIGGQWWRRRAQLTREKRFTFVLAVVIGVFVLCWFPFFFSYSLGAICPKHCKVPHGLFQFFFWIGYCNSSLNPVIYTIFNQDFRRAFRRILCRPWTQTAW

D(2) dopamine receptor [22] = target: T5, D(2) dopamine receptor; assay: In vitro effective concentration tested on HEK293 cells co-transfected with rat Dopamine receptor D2 using FLIPR assay; type: cell-based
D(4) dopamine receptor [23] = target: T1, D(4) dopamine receptor; assay: Binding affinity towards human D4.4 receptor
Outline: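 Membranes from HEK-293 cells transfected with human D4.4 receptor, stored at -80 °C. Filtration through glass microfiber filters, three cold Tris washes, scintillation counting; Ki derived.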

D(3) dopamine receptor = D(3) dopamine receptor (Homo sapiens, UniProt P35462); assay: Binding affinity towards human Dopamine receptor D3
D(2) dopamine receptor [24] = target: T3, D(2) dopamine receptor; assay: Binding affinity towards human Dopamine receptor D2

Sequence of D(2) dopamine receptor (Rattus norvegicus) (P61169 whole entry): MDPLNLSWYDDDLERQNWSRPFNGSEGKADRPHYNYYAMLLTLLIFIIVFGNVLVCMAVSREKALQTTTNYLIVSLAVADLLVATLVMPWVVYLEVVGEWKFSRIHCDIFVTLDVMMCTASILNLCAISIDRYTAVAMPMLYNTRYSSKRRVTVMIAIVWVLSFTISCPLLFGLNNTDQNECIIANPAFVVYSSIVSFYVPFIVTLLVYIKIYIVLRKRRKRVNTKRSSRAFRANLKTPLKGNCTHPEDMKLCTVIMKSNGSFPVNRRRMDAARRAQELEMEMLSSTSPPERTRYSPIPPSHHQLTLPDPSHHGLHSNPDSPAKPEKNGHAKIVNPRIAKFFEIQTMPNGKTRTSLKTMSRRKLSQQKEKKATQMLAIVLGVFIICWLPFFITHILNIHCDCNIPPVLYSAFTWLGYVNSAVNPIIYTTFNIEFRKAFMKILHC
T3 sequence (P14416 whole entry): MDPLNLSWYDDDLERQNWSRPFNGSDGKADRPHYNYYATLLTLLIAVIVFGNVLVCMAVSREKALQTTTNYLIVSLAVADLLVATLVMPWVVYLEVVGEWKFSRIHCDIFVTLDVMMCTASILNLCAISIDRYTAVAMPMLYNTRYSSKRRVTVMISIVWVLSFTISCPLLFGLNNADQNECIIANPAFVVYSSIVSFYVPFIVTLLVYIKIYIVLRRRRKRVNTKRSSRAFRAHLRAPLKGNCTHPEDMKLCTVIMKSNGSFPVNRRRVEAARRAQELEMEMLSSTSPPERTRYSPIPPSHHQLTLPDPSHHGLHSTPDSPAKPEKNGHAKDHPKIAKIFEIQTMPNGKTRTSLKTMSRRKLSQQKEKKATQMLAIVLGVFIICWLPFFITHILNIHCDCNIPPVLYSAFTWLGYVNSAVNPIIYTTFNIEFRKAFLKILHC
T5 sequence (P61169 whole entry): as the sequence (P61169 whole entry) above
Sequence of Kappa-type opioid receptor (P41145 whole entry): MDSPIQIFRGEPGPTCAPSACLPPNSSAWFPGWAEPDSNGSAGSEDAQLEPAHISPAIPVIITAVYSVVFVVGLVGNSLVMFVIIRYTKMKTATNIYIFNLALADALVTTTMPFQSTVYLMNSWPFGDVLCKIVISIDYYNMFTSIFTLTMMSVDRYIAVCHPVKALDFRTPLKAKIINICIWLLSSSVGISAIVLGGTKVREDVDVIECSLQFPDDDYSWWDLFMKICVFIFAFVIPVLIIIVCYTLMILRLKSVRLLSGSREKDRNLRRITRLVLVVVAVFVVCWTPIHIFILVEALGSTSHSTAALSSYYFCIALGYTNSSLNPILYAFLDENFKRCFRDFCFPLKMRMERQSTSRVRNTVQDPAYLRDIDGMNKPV
Sequence of D(3) dopamine receptor (P35462 whole entry): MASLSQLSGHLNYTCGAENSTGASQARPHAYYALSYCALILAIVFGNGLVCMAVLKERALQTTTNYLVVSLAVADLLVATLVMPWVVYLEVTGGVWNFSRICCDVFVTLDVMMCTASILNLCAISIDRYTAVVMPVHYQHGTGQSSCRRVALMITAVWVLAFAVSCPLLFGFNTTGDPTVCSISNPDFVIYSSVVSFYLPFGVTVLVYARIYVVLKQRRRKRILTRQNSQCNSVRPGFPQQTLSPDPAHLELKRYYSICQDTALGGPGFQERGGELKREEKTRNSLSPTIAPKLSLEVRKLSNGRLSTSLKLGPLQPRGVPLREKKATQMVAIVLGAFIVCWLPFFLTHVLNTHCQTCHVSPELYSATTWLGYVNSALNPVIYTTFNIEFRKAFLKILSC

## Cc1ccc(C)c(N2CCN(Cc3nc4ccccc4[nH]3)CC2)c1
D(4) dopamine receptor [1]
  IC50: 0.001 µM
D(4) dopamine receptor [2]
  Ki: 0.0038 µM

## CN[C@@H]1Cc2cccc3[nH]c(=O)n(c23)C1 [SUMANIROLE]
[3]
  Efficacy: 103%
[4]
  Efficacy: 90%
D(4) dopamine receptor [5]
  EC50: Not Active
D(2) dopamine receptor [6]
  Efficacy: 93%
D(4) dopamine receptor [7]
  EC50: Not Active

## c1ccc(N2CCN(Cc3nc4ccccc4[nH]3)CC2)nc1 [ABT-724]
[8]
  Efficacy: 61%
D(2) dopamine receptor [9]
  EC50: Not Active
[10]
  Ki: > 10 µM and 2780 µM
Rattus norvegicus [11]
  Effective dose: 0.03 µM/kg
D(4) dopamine receptor [12]
  EC50: 0.0143 µM
D(2) dopamine receptor [13]
  Ki: 51 µM
D(2) dopamine receptor [14]
  Ki: 15 µM
D(2) dopamine receptor [15]
  EC50: Not Active
D(2) dopamine receptor [16]
  Ki: 0.16 µM
Rattus norvegicus [17]
  Activity: 77%

## Fc1ccc2[nH]c(CN3CCN(c4ccccn4)CC3)cc2c1
[18]
  Ki: 0.2 µM
[19]
  Ki: 0.3 µM
[20]
  Efficacy: 89%
[21]
  Ki: 0.4 µM
Rattus norvegicus [11]
  Effective dose: 1 µM/kg
D(4) dopamine receptor [12]
  EC50: 0.036 µM
D(2) dopamine receptor [15]
  EC50: Not Active
Rattus norvegicus [17]
  Activity: 83%
D(2) dopamine receptor [22]
  EC50: 0.055 µM
D(4) dopamine receptor [23]
  Ki: 0.0036 µM
D(3) dopamine receptor
  Ki: 0.56 µM
D(2) dopamine receptor [24]
  Ki: 0.12 µM

## Cc1ccc(N2CCN(Cc3nc4ccccc4[nH]3)CC2)cc1C
D(4) dopamine receptor [1]
  IC50: 0.005 µM
D(4) dopamine receptor [2]
  Ki: 0.0015 µM
